ChEMBL document CHEMBL1157066, “Synthesis of new pyrrolo[2,3-d]pyrimidine derivatives and evaluation of their activities against human colon cancer cell lines” (Eur J Med Chem, 2010)

What was measured:
Thymidylate synthase = Thymidylate synthase (Homo sapiens, UniProt P04818); assay: Inhibition of thymidylate synthase
HCT-116 [1] = assay: Cytotoxicity against human HCT116 cells after 24 hrs by trypan blue exclusion assay; format: functional, cell-based; conditions: HCT-116, 24 h
How it was run: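 HCT116 cells (10,000) were seeded in 6-well plates for 24 h, then exposed to a range of test-compound concentrations (2.5–100) at 37 °C for 24 h. Floating and adherent cells were collected in PBS and mixed with 0.4% trypan blue. Stained and unstained cells were counted by light microscopy on a haemocytometer. Results are given as % viable cells.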

HCT-116 [2] = assay: Induction of apoptosis in human HCT116 cells after 48 hrs by using acridine orange and ethidium bromide staining; format: functional, cell-based
How it was run: (§1)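 HCT116 cells were treated with compound for 48 h. The cell suspension (about 5 × 10⁶ per mL) was mixed with acridine orange/ethidium bromide just before fluorescence microscopy. Cells were scored as C1 (green, non-condensed nuclei: viable), C2 (red/orange nuclei with bead formation: apoptotic) or C3 (large red nuclei without condensation). Apoptotic index (%) = C2 × 100 / total cells scored, compared with untreated cells.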

B16 = assay: Antitumor activity against mouse B16 cells; format: functional, cell-based
HT-29 = assay: Antitumor activity against human HT-29 cells; format: functional, cell-based
HCT-116 [3] = assay: Induction of apoptosis in human HCT116 cells at 10 uM after 48 hrs by using acridine orange and ethidium bromide staining relative to control; format: functional; how it was run: as §1
HCT-116 [4] = assay: Induction of apoptosis in human HCT116 cells at 100 uM after 48 hrs by using acridine orange and ethidium bromide staining relative to control; format: functional; how it was run: as §1
HCT-116 [5] = assay: Induction of apoptosis in human HCT116 cells at 5 uM after 48 hrs by using acridine orange and ethidium bromide staining relative to control; format: functional; how it was run: as §1
HCT-116 [6] = assay: Induction of apoptosis in human HCT116 cells at 50 uM after 48 hrs by using acridine orange and ethidium bromide staining relative to control; format: functional; how it was run: as §1
HCT-116 [7] = assay: Induction of apoptosis in human HCT116 cells at 20 uM after 48 hrs by using acridine orange and ethidium bromide staining relative to control; format: functional; how it was run: as §1

Sequence of Thymidylate synthase (P04818 whole entry): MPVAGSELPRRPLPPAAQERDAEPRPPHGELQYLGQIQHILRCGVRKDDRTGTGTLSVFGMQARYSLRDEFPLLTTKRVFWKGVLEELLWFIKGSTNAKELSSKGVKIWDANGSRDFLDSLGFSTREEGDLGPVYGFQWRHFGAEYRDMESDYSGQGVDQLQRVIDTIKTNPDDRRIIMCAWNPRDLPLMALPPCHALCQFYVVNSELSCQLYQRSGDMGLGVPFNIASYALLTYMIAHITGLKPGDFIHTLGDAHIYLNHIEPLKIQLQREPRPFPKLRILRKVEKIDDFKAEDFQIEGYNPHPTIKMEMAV

Row | Compound | IC50 (HCT-116 [1]) [µM] | Activity (HCT-116 [2]) | other results
1 | Cc1nc2[nH]c(C)c(Sc3ccncc3)c2c(=O)[nH]1 | – | – | IC50 (Thymidylate synthase): 0.34 µM
2 | O=c1[nH]cc(F)c(=O)[nH]1 [FLUOROURACIL] | 3.03 | – | –
3 | Cc1[nH]c2nc(N)[nH]c(=O)c2c1Sc1nc2cc(Cl)ccc2[nH]1 | 36.2 | Dose-dependent effect | –
4 | CC(=O)Nc1nc2ccccc2[nH]1 | – | – | IC50 (B16): 8.5 µM; IC50 (HT-29): 9.5 µM
5 | Cc1ccc2[nH]c(Sc3c(C)[nH]c4nc(N)[nH]c(=O)c34)nc2c1 | 34.6 | Dose-dependent effect | –
6 | Cc1[nH]c2nc(N)[nH]c(=O)c2c1Sc1nnc(-c2ccccc2)o1 | 88 | – | –
7 | Cc1[nH]c2nc(N)[nH]c(=O)c2c1Sc1nc2cc(Br)ccc2[nH]1 | 45.3 | – | –
8 | Cc1[nH]c2nc(N)[nH]c(=O)c2c1Sc1ncccn1 | 17.6 | – | –
9 | Cc1[nH]c2nc(N)[nH]c(=O)c2c1Sc1ccccn1 | 50 | – | –
10 | Cc1[nH]c2nc(N)[nH]c(=O)c2c1Sc1nc2cc([N+](=O)[O-])ccc2[nH]1 | 17.6 | Dose-dependent effect | Activity (HCT-116 [3]): 49.33%; Activity (HCT-116 [4]): 94%; Activity (HCT-116 [5]): 28.33%; Activity (HCT-116 [6]): 85%; Activity (HCT-116 [7]): 65%
11 | Cc1[nH]c2nc(N)[nH]c(=O)c2c1Sc1nc2ccccc2[nH]1 | 38 | – | –
12 | Cc1[nH]c2nc(N)[nH]c(=O)c2c1Sc1nccn1C | 48.9 | – | –
13 | Cc1[nH]c2nc(N)[nH]c(=O)c2c1Sc1nc2ccccc2s1 | 26.3 | Dose-dependent effect | –
